Calls of active or inactive are those of the source. The calls are words filed in the database; no cut-off is given here.
Key:
[1] = Drug uptake in endoplasmic reticulum of human HaCaT cells at 1 uM after 6 hrs by ER-tracker dye-based fluorescence microscopy; assay type: ADME, cell-based
Summary of the method: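 Cells grown on glass coverslips were incubated with 1×10^-6 M photosensitizer for 6 h at 37 °C, washed twice in PBS and imaged live by fluorescence microscopy. Organelle probes (ER-Tracker, ex 374/em 430 nm; NBD-Golgi, ex 466/em 536 nm) were applied for 30 min at the supplier's concentrations, and their patterns were compared with the compound signal.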

[2] = Phototoxicity against human HaCaT cells incubated for 6 hrs followed by UV irradiation at 0.25 J/cm'2 measured after 24 hrs by MTT assay; assay type: cell-based; settings: read-out: LD50
Summary of the method: (§1)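 Cultures at 60–70% confluence were loaded with the photosensitizer for 6 h in medium with 1% FBS and <0.5% DMSO. Medium was then replaced and cells were irradiated with UVA (300–400 nm, 15.9 W/m² at 10 cm), then washed and kept in complete medium for 24 h. Survival was read by MTT (50 µg/mL, 4 h, 542 nm) as % of untreated control OD.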

[3] = system: HaCaT; test: Phototoxicity against human HaCaT cells assessed as cell lethality at 3 to 250 uM incubated for 6 hrs followed by UV irradiation at 0.5 J/cm'2 measured after 24 hrs by MTT assay; assay type: cell-based; summary of the method: as §1
[4] = system: HeLa; test: Phototoxicity against human HeLa cells assessed as cell lethality at 3 to 250 uM incubated for 6 hrs followed by UV irradiation at 0.5 J/cm'2 measured after 24 hrs by MTT assay; assay type: functional; summary of the method: as §1
[5] = Phototoxicity against human Hep2 cells assessed as cell lethality at 3 to 250 uM incubated for 6 hrs followed by UV irradiation at 1 J/cm'2 measured after 24 hrs by MTT assay; assay type: functional, HEp-2; summary of the method: as §1
[6] = Phototoxicity against human Hep2 cells assessed as cell lethality at 3 to 250 uM incubated for 6 hrs followed by UV irradiation at 2 J/cm'2 measured after 24 hrs by MTT assay; assay type: functional, HEp-2; summary of the method: as §1
[7] = system: HaCaT; test: Induction of cell morphological changes in human HaCaT cells assessed as appearance of necrotic cells with loss of membrane integrity at 3 to 5 uM after 24 hrs by Hoechst 33258 staining-based phase contrast microscopy in presence of UVA light
[8] = system: HeLa; test: Induction of cell morphological changes in human HeLa cells assessed as cytoplasmic vacuolization at 3 to 5 uM after 24 hrs by Hoechst 33258 staining-based phase contrast microscopy in presence of UVA light; assay type: functional
[9] = system: HEp-2; test: Induction of cell morphological changes in human Hep2 cells assessed as cytoplasmic vacuolization at 3 to 5 uM after 24 hrs by Hoechst 33258 staining-based phase contrast microscopy in presence of UVA light; assay type: functional
[10] = system: HEp-2; test: Induction of morphological changes in human Hep2 cells assessed as nuclear retraction at LD50 after 24 hrs by Hoechst 33258 staining-based fluorescence microscopy in presence of UVA light; assay type: functional, cell-based
[11] = system: HaCaT; test: Induction of apoptotic morphological changes in human HaCaT cells at LD50 after 24 hrs by Hoechst 33258 staining-based fluorescence microscopy in presence of UVA light; assay type: cell-based
[12] = system: HeLa; test: Induction of apoptotic morphological changes in human HeLa cells at LD50 after 24 hrs by Hoechst 33258 staining-based fluorescence microscopy in presence of UVA light; assay type: functional, cell-based
[13] = system: HeLa; test: Induction of necrotic morphological changes in human HeLa cells at LD50 after 24 hrs by Hoechst 33258 staining-based fluorescence microscopy in presence of UVA light; assay type: functional, cell-based
[14] = system: HEp-2; test: Induction of necrotic morphological changes in human Hep2 cells at LD50 after 24 hrs by Hoechst 33258 staining-based fluorescence microscopy in presence of UVA light; assay type: functional, cell-based
[15] = system: HeLa; test: Increase in mitotic nuclei level in human HeLa cells at LD50 after 24 hrs by Hoechst 33258 staining-based fluorescence microscopy in presence of UVA light; assay type: functional, cell-based
[16] = system: HaCaT; test: Induction of apoptosis in human HaCaT cells at LD50 after 24 hrs by acridine orange/ethidium bromide staining-based assay in presence of 0.25 to 0.5 J/cm'2 UVA light; assay type: cell-based
[17] = system: HeLa; test: Induction of apoptosis in human HeLa cells at LD50 after 24 hrs by acridine orange/ethidium bromide staining-based assay in presence of 0.25 to 0.5 J/cm'2 UVA light; assay type: functional, cell-based
[18] = system: HeLa; test: Induction of microtubule disruption in human HeLa cells assessed as appearance of extrapoles at LD50 after 24 hrs by immunofluorescence assay in presence of UVA light; assay type: cell-based
[19] = Induction of microtubule disruption in human Hep2 cells assessed as abnormality in chromosome distribution at LD50 after 24 hrs by immunofluorescence assay in presence of UVA light; assay type: cell-based; settings: HEp-2
[20] = system: HEp-2; test: Induction of microtubule disruption in human Hep2 cells assessed as increase in mitotic index at LD50 after 24 hrs by immunofluorescence assay in presence of UVA light; assay type: cell-based
[21] = Induction of microtubule disruption in human HaCaT cells assessed as increase in altered metaphase at LD50 after 24 hrs by immunofluorescence assay in presence of UVA light; assay type: cell-based
[22] = Induction of singlet-oxygen generation at 5 x 10^-5 M irradiated at 380 nm by uric acid degradation assay; assay type: physicochemical; settings: 0.38 µM
[23] = Induction of microtubule disruption in human HaCaT cells assessed as appearance of apoptotic morphology at LD50 after 24 hrs by immunofluorescence assay in presence of UVA light; assay type: cell-based
[24] = system: HeLa; test: Induction of cell morphological changes in human HeLa cells assessed as appearance of rounded cells at 3 to 5 uM after 24 hrs by Hoechst 33258 staining-based phase contrast microscopy in presence of UVA light; assay type: functional
[25] = system: HeLa; test: Induction of cell morphological changes in human HeLa cells assessed as cell detachment from substrate at 3 to 5 uM after 24 hrs by Hoechst 33258 staining-based phase contrast microscopy in presence of UVA light; assay type: functional
[26] = system: HEp-2; test: Induction of cell morphological changes in human Hep2 cells assessed as deep deformation of cell membrane at LD90 after 24 hrs by Hoechst 33258 staining-based phase contrast microscopy in presence of 1 to 2 J/Cm'2 UVA light; assay type: functional
[27] = system: HaCaT; test: Induction of cell morphological changes in human HaCaT cells assessed as deep deformation of cell membrane at LD90 after 24 hrs by Hoechst 33258 staining-based phase contrast microscopy in presence of 1 to 2 J/Cm'2 UVA light
[28] = Induction of singlet-oxygen generation at 5 x 10^-5 M irradiated at 390 nm by uric acid degradation assay; assay type: physicochemical; settings: 0.39 µM

| SMILES | Drug uptake [1] | CC50 at 24 h [2] [nM] | mortality [3] [%] | mortality [4] [%] | mortality [5] [%] | mortality [6] [%] | Activity [7] | Activity [8] | Activity [9] | Activity [10] | Activity [11] | Activity [12] | Activity [13] | Activity [14] | Activity [15] | Activity [16] | Activity [17] | Activity [18] | Activity [19] | Activity [20] | also measured |
| --- | --- | --- | --- | --- | --- | --- | --- | --- | --- | --- | --- | --- | --- | --- | --- | --- | --- | --- | --- | --- | --- |
| COc1cc(C#Cc2ccc(C#Cc3cc(OC)c(C#CCO[C@@H]4O[C@H](CO)[C@@H](O)[C@H](O)[C@H]4O)cc3OC)c(N(C)C)c2)c(OC)cc1C#CCO[C@@H]1O[C@H](CO)[C@@H](O)[C@H](O)[C@H]1O | Active | 3000 | > 50 | >50 | >50 | >50 | Toxic | Active | Active | Active | Toxic | Active | Active | Active | Active | Toxic | Active | Active | Active | Active | Activity [21]: Non-toxic; Activity [22]: Active; Activity [23]: Toxic; Activity [24]: Active; Activity [25]: Active; Activity [26]: Active; Activity [27]: Toxic |
| COc1cc(C#Cc2ccc(C#CCO[C@@H]3O[C@H](CO)[C@@H](O)[C@H](O)[C@H]3O)cc2N(C)C)c(OC)cc1C#Cc1ccc(C#CCO[C@@H]2O[C@H](CO)[C@@H](O)[C@H](O)[C@H]2O)cc1N(C)C | Active | 3000 | > 50 | >50 | >50 | >50 | Toxic | Active | Active | Active | Toxic | Active | Active | Active | Active | Toxic | Active | Active | Active | Active | Activity [28]: Active; Activity [21]: Non-toxic; Activity [23]: Toxic; Activity [24]: Active; Activity [25]: Active; Activity [26]: Active; Activity [27]: Toxic |

From ChEMBL document CHEMBL3769305, “Glucose-functionalized amino-OPEs as biocompatible photosensitizers in PDT” (Eur J Med Chem, 2016)
